Assay results of several laboratories.
Protocols differ between the studies behind these lines.
Target: Dual specificity protein kinase CLK3 (CLK3, Homo sapiens, UniProt P49761)

COc1cc(Nc2ncc(F)c(Nc3ccc4c(n3)NC(=O)C(C)(C)O4)n2)cc(OC)c1OC — inhibition (binding; competition with immobilised ligand; 10 µM): 78%
COc1ncccc1-c1cnn2ccc(N3CCN(C(=O)OC(C)C)CC3)nc12 — remaining binding (binding; competition with immobilised ligand; 1 µM): 78%
Cn1cc(-c2cccc(N3CCc4c(sc5c4CC(C)(C)C5)C3=O)c2CO)cc(Nc2ccncn2)c1=O — inhibition (enzyme activity; inhibitor; 1 µM): 4%
Cc1nn(C)cc1-c1nc2c(N3CCN(Cc4ccc(Cl)cc4)CC3)c(Cl)cnc2[nH]1 — remaining binding (binding; competition with immobilised ligand; 1 µM): 88%
CC(C)(C)c1cc(C=C(C#N)C#N)cc(Br)c1O — remaining activity (enzyme activity; inhibitor; 0.5 µM): 122%
Nc1ncc(-c2nc(N3CCOCC3)nc(N3CCOCC3)n2)c(C(F)F)n1 — remaining binding (binding; competition with immobilised ligand; 10 µM): 90%
C#Cc1n[nH]c2c(-c3cn([C@@H](C)c4ccccn4)c(=O)[nH]c3=O)cc(F)cc12 — inhibition (enzyme activity; inhibitor; 0.1 µM): 0.7%
N#CC1(c2ccccn2)CCN(Cc2cc(C(=O)O)c(=O)n3ccccc23)CC1 — remaining binding (cell-free assay; competition with immobilised ligand; 1 µM): 100%
CCn1cnc2c(Nc3cccc(Cl)c3)nc(N[C@H]3CCCC[C@H]3N)nc21 — remaining activity (enzyme activity; inhibitor; 0.5 µM): 99.8%
Cn1cncc1[C@@](O)(COc1ccc(C#N)cc1-c1ccc(OC(F)(F)F)cc1)c1ccc(C#N)cc1 — remaining binding (cell-free assay; competition with immobilised ligand; 1 µM): 100%
Cn1cc(-c2cc(F)cc(N3CCn4c(cc5c4CCCC5)C3=O)c2CO)cc(Nc2ccc(N3CCN(C4COC4)CC3)cn2)c1=O — inhibition (enzyme activity; inhibitor; 0.1 µM): 11%
